According to ChEMBL document CHEMBL4007420, “Structural Optimization and Pharmacological Evaluation of Inhibitors Targeting Dual-Specificity Tyrosine Phosphorylation-Regulated Kinases (DYRK) and CDC-like kinases (CLK) in Glioblastoma” (J Med Chem, 2017):
pEC50, pIC50: −log10 of the molar value. Calls of active or inactive are those of the source. The calls are words filed in the database; no cut-off is given here.

Legend:
Homo sapiens = species: Homo sapiens; experiment: Inhibition of tubulin (unknown origin) polymerization
[1] = Cytotoxicity against patient-derived RN1 cells assessed as reduction in cell viability after 3 days by Alamar blue assay; type: functional, cell-based; conditions: Homo sapiens, RN1, 72 h
In short: (§1)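 The patient-derived glioblastoma lines were grown as stem cells under defined conditions to keep the phenotype and genotype of the resected tumours. Viability after treatment was read with Alamar blue.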

[2] = Cytotoxicity against patient-derived WK1 cells assessed as reduction in cell viability after 5 days by Alamar blue assay; type: functional, cell-based; conditions: Homo sapiens, WK1, 120 h; in short: as §1
[3] = target: T1, Dual specificity tyrosine-phosphorylation-regulated kinase 2 (Homo sapiens, UniProt Q92630); experiment: Inhibition of DYRK2 (unknown origin) using woodtide as substrate after 40 mins in presence of [gamma-33P]ATP by microbeta scintillation counting
T1 sequence (Q92630 whole entry): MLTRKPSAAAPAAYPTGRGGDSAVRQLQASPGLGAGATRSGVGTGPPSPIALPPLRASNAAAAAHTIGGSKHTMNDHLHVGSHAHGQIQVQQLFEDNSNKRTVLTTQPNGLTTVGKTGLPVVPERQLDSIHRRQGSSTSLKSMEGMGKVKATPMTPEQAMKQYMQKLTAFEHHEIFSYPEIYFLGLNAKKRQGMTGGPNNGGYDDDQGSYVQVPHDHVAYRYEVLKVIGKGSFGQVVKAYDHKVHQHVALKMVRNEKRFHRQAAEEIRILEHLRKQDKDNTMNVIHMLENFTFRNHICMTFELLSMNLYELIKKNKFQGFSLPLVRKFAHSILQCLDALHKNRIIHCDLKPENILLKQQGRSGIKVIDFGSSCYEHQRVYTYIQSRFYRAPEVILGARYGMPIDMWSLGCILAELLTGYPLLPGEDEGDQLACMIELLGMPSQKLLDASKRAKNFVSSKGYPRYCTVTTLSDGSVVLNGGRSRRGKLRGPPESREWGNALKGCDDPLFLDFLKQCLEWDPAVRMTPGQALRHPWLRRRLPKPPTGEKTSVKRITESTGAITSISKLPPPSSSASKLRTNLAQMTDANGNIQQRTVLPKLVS

[4] = target: Dual specificity tyrosine-phosphorylation-regulated kinase 1B (Homo sapiens, UniProt Q9Y463); experiment: Inhibition of DYRK1B (unknown origin) using woodtide as substrate after 40 mins in presence of [gamma-33P]ATP by microbeta scintillation counting
Sequence of Dual specificity tyrosine-phosphorylation-regulated kinase 1B (Q9Y463 whole entry): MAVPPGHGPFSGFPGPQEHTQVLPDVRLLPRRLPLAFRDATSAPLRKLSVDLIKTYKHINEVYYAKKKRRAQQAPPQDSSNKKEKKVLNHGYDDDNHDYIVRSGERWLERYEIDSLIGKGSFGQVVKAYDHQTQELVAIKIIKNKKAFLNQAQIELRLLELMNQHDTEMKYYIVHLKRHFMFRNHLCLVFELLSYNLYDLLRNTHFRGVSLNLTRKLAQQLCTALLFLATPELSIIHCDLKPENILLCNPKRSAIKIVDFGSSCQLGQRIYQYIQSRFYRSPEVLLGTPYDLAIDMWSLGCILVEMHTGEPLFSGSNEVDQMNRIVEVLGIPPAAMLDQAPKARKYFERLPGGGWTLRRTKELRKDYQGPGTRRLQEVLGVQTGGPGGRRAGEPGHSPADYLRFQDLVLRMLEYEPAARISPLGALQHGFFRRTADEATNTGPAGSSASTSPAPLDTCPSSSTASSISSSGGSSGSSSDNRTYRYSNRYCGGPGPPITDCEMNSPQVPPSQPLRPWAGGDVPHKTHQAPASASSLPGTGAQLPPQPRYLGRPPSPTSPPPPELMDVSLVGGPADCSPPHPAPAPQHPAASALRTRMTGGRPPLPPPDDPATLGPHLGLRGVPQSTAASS

[5] = Cytotoxicity against patient-derived JK2 cells assessed as reduction in cell viability after 3 days by Alamar blue assay; type: functional, cell-based; conditions: Homo sapiens, JK2, 72 h; in short: as §1
[6] = target: Dual specificity tyrosine-phosphorylation-regulated kinase 1A (Homo sapiens, UniProt Q13627); experiment: Inhibition of DYRK1A (unknown origin) using woodtide as substrate after 10 mins in presence of [gamma-33P]ATP by microbeta scintillation counting
[7] = target: Dual specificity protein kinase CLK1 (Homo sapiens, UniProt P49759); experiment: Inhibition of CLK1 (unknown origin) using KKGRSRSRSRSRSR as substrate after 40 mins in presence of [gamma-33P]ATP by microbeta scintillation counting
Sequence of Dual specificity protein kinase CLK1 (P49759 whole entry): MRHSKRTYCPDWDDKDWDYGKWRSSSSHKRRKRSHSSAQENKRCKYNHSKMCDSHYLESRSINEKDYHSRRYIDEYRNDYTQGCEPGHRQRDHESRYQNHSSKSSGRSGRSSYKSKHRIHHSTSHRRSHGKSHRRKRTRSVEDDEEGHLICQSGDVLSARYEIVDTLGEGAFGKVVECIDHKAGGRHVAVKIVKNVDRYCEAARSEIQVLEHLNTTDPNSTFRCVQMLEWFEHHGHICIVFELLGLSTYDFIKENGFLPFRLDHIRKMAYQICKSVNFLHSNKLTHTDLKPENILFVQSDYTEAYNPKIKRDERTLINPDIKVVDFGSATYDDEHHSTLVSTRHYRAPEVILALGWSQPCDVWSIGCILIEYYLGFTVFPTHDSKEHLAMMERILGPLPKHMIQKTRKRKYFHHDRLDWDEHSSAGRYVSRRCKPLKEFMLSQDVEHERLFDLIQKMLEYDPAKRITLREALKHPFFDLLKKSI
In short: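 CLK1 was assayed with RS peptide substrate at 100 µM ATP.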

[8] = Cytotoxicity against patient-derived SJH1 cells assessed as reduction in cell viability after 3 days by Alamar blue assay; type: functional, cell-based; conditions: Homo sapiens, SJH1, 72 h; in short: as §1
[9] = Antimigratory activity in patient-derived RN1 cells assessed as velocity of migration at 5 uM measured up to 20 hrs by wound scratch assay (reference value: 937 to 1174 micrometer/hr); type: functional, Homo sapiens
In short: (§2)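 Wound-healing migration assay: cell movement across the wound is measured as velocity (µm/h). Compounds were tested at 0, 1.0, 5.0 and 10.0 µM. Values are mean ± SEM of 3 independent experiments.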

U-251 [10] = experiment: Antimigratory activity in human U251 cells assessed as velocity of migration at 10 uM measured up to 20 hrs by wound scratch assay (reference value: 2159 to 2653 micrometer/hr); type: functional; in short: as §2
[11] = Antimigratory activity in patient-derived RN1 cells assessed as velocity of migration at 1 uM measured up to 20 hrs by wound scratch assay (reference value: 937 to 1174 micrometer/hr); type: functional, Homo sapiens; in short: as §2
U-251 [12] = experiment: Antimigratory activity in human U251 cells assessed as velocity of migration at 1 uM measured up to 20 hrs by wound scratch assay (reference value: 2159 to 2653 micrometer/hr); type: functional; in short: as §2
[13] = Antimigratory activity in patient-derived RN1 cells assessed as velocity of migration at 10 uM measured up to 20 hrs by wound scratch assay (reference value: 937 to 1174 micrometer/hr); type: functional, Homo sapiens; in short: as §2
U-251 [14] = experiment: Antiinvasive activity in human U251 cells assessed as velocity of invasion at 1 uM measured up to 20 hrs by matrigel assay (reference value: 1151 to 1710 micrometer/hr); type: functional
A 172 [15] = experiment: Cytotoxicity against human A172 cells assessed as reduction in cell viability after 3 days by Alamar blue assay; type: functional, cell-based; conditions: A 172, 72 h
A 172 [16] = experiment: Antimigratory activity in human A172 cells assessed as velocity of migration at 1 uM measured up to 20 hrs by wound scratch assay (reference value: 2650 to 3123 micrometer/hr); type: functional; in short: as §2
A 172 [17] = experiment: Antimigratory activity in human A172 cells assessed as velocity of migration at 10 uM measured up to 20 hrs by wound scratch assay (reference value: 2650 to 3123 micrometer/hr); type: functional; in short: as §2
A 172 [18] = experiment: Antiinvasive activity in human A172 cells assessed as velocity of invasion at 5 uM measured up to 20 hrs by matrigel assay (reference value: 2659 to 3047 micrometer/hr); type: functional
U-251 [19] = experiment: Antiinvasive activity in human U251 cells assessed as velocity of invasion at 5 uM measured up to 20 hrs by matrigel assay (reference value: 1151 to 1710 micrometer/hr); type: functional
U-251 [20] = experiment: Antiinvasive activity in human U251 cells assessed as velocity of invasion at 10 uM measured up to 20 hrs by matrigel assay (reference value: 1151 to 1710 micrometer/hr); type: functional
A 172 [21] = experiment: Antiinvasive activity in human A172 cells assessed as velocity of invasion at 10 uM measured up to 20 hrs by matrigel assay (reference value: 2659 to 3047 micrometer/hr); type: functional
U-251 [22] = experiment: Antimigratory activity in human U251 cells assessed as velocity of migration at 5 uM measured up to 20 hrs by wound scratch assay (reference value: 2159 to 2653 micrometer/hr); type: functional; in short: as §2
U-251 [23] = experiment: Cytotoxicity against human U251 cells assessed as reduction in cell viability after 3 days by Alamar blue assay; type: functional, cell-based; conditions: U-251, 72 h
A 172 [24] = experiment: Antiinvasive activity in human A172 cells assessed as velocity of invasion at 1 uM measured up to 20 hrs by matrigel assay (reference value: 2659 to 3047 micrometer/hr); type: functional
A 172 [25] = experiment: Antimigratory activity in human A172 cells assessed as velocity of migration at 5 uM measured up to 20 hrs by wound scratch assay (reference value: 2650 to 3123 micrometer/hr); type: functional; in short: as §2

pIC50 [3]	pIC50 [4]	pIC50 [6]	pIC50 [7]	SMILES	pEC50 [1]	pEC50 [2]	pEC50 [5]	pEC50 [8]	other results
–	–	–	–	CC(=O)O[C@H]1C(=O)[C@@]2(C)[C@H]([C@H](OC(=O)c3ccccc3)[C@]3(O)C[C@H](OC(=O)[C@H](O)[C@@H](NC(=O)c4ccccc4)c4ccccc4)C(C)=C1C3(C)C)[C@]1(OC(C)=O)CO[C@@H]1C[C@@H]2O	–	–	–	–	inhibition (Homo sapiens): Active
6.38	6.76	6.55	7.07	Oc1ccc(-c2cnc3[nH]cc(-c4ccc(-c5nnn[nH]5)cc4)c3c2)cc1	< 4.30	< 4.30	< 4.30	< 4.30	–
< 6.00	6.89	6.46	7.92	O=C(Nc1ccc(O)cc1)c1cnc2[nH]cc(-c3ccc(O)cc3)c2c1	4.90	4.68	4.42	5.28	–
6.32	7.77	7.51	8.02	NC(=O)Nc1ccc(-c2cnc3[nH]cc(-c4ccc(O)cc4)c3c2)cc1	4.66	< 4.30	< 4.30	4.55	–
6.24	7.08	6.77	6.93	Oc1ccc(-c2cnc3[nH]cc(-c4ccc5[nH]ccc5c4)c3c2)cc1	5.24	5.21	5.20	5.66	–
6.07	6.86	6.90	7.47	O=C(Nc1cccc(O)c1)c1cnc2[nH]cc(-c3ccc(O)cc3)c2c1	4.86	4.88	4.41	5.24	–
6.39	7.38	7.07	7.15	Oc1ccc(-c2c[nH]c3ncc(-c4ccc(-c5nnn[nH]5)cc4)cc23)cc1	< 4.30	< 4.30	< 4.30	< 4.30	–
< 6.00	< 6.00	< 6.00	< 6.00	Oc1ccc(-c2ccc3[nH]cc(-c4ccc(O)cc4)c3c2)cc1	< 4.30	< 4.30	< 4.30	< 4.30	–
< 6.00	< 6.00	< 6.00	< 6.00	Nc1ccc(-c2c[nH]c3ncc(-c4ccc(O)cc4)cc23)cc1	< 4.30	< 4.30	< 4.30	< 4.30	inhibition (Homo sapiens): inactive; Activity [9]: 929 um/hr; Activity (U-251 [10]): 2702 um/hr; Activity [11]: 1070 um/hr; Activity (U-251 [12]): 2331 um/hr; Activity [13]: 791 um/hr; Activity (U-251 [14]): 1451 um/hr; pEC50 (A 172 [15]): < 4.30; Activity (A 172 [16]): 3123 um/hr; Activity (A 172 [17]): 2827 um/hr; Activity (A 172 [18]): 2232 um/hr; Activity (U-251 [19]): 1481 um/hr; Activity (U-251 [20]): 1380 um/hr; Activity (A 172 [21]): 2707 um/hr; Activity (U-251 [22]): 2370 um/hr; pEC50 (U-251 [23]): < 4.30; Activity (A 172 [24]): 2411 um/hr; Activity (A 172 [25]): 3065 um/hr
6.19	7.29	6.69	7.59	Oc1ccc(-c2c[nH]c3ncc(-c4ccc5[nH]ccc5c4)cc23)cc1	< 4.30	< 4.30	< 4.30	4.52	–
6.78	7.82	7.85	7.32	Oc1ccc(-c2cnc3[nH]cc(-c4ccc(O)cc4)c3c2)cc1	5.70	5.96	5.29	5.39	–
< 6.00	6.70	6.67	6.73	O=[N+]([O-])c1ccc(-c2cnc3[nH]cc(-c4ccc(O)cc4)c3c2)cc1	< 4.30	< 4.30	< 4.30	< 4.30	–
6.14	6.89	7.25	7.36	CS(=O)(=O)Nc1ccc(-c2cnc3[nH]cc(-c4ccc(O)cc4)c3c2)cc1	4.85	4.38	4.89	4.38	–
< 6.00	< 6.00	< 6.00	< 6.00	Oc1ccc(-c2ccc3[nH]nc(-c4ccc(O)cc4)c3c2)cc1	< 4.30	< 4.30	< 4.30	< 4.30	–
< 6.00	< 6.00	< 6.00	< 6.00	O=C(Nc1cccc(O)c1)c1c[nH]c2ncc(-c3ccc(O)cc3)cc12	< 4.30	< 4.30	< 4.30	< 4.30	–
< 6.00	< 6.00	< 6.00	< 6.00	O=C(Nc1ccc(O)cc1)c1c[nH]c2ncc(-c3ccc(O)cc3)cc12	< 4.30	< 4.30	< 4.30	< 4.30	–
–	–	–	–	CC[C@]1(O)C[C@@H]2CN(CCc3c([nH]c4ccccc34)[C@@](C(=O)OC)(c3cc4c(cc3OC)N(C)[C@H]3[C@@](O)(C(=O)OC)[C@H](OC(C)=O)[C@]5(CC)C=CCN6CC[C@]43[C@@H]65)C2)C1	–	–	–	–	inhibition (Homo sapiens): Active
